Laboratory results taken from ChEMBL document CHEMBL4732237, “Discovery of 4-alkoxy-2-aryl-6,7-dimethoxyquinolines as a new class of topoisomerase I inhibitors endowed with potent in vitro anticancer activity” (2021).

system: NCI-H322M; test: Growth inhibition of human NCI-H322M cells at 10 uM incubated for 48 hrs by sulforhodamine B assay relative to control; assay type: functional; conditions: read-out: GI
In short: (§1)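 NCI one-dose screen. Cells grown in RPMI 1640 with 5% FBS and 2 mM L-glutamine, plated and incubated 24 h at 37 °C, 5% CO2. DMSO-dissolved drug added, then 48 h further incubation. Adherent cells fixed with cold TCA, suspension cells fixed after settling. Stained with 0.4% SRB, absorbance read at 515 nm. Reported as percent growth relative to no-drug control and time-zero cell number.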

SMILES	inhibition of growth at 10 µM
COc1cc2nc(-c3ccco3)cc(OCCCN3CCC(O)CC3)c2cc1OC	46%

system: SK-MEL-28; test: Growth inhibition of human SK-MEL-28 cells at 10 uM incubated for 48 hrs by sulforhodamine B assay relative to control; assay type: functional; conditions: read-out: GI; in short: as §1

SMILES	inhibition of growth at 10 µM
COc1cc2nc(-c3ccco3)cc(OCCCN3CCC(O)CC3)c2cc1OC	46%

system: NCI-H522; test: Growth inhibition of human NCI-H522 cells at 10 uM incubated for 48 hrs by sulforhodamine B assay relative to control; assay type: functional; conditions: read-out: GI; in short: as §1

SMILES	inhibition of growth at 10 µM
COc1cc2nc(-c3ccco3)cc(OCCCN3CCC(O)CC3)c2cc1OC	46%

system: OVCAR-4; test: Growth inhibition of human OVCAR-4 cells at 10 uM incubated for 48 hrs by sulforhodamine B assay relative to control; assay type: functional; conditions: read-out: GI; in short: as §1

SMILES	inhibition of growth at 10 µM
COc1cc2nc(-c3ccco3)cc(OCCCN3CCC(O)CC3)c2cc1OC	46%

system: TK-10; test: Growth inhibition of human TK-10 cells at 10 uM incubated for 48 hrs by sulforhodamine B assay relative to control; assay type: functional; conditions: read-out: GI
In short: (§2)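 NCI one-dose screen across a 59-line panel. Cells were grown in RPMI 1640 with 5% FBS and 2 mM L-glutamine, plated and pre-incubated 24 h, then exposed to drug for 48 h at 37 °C, 5% CO2. Adherent cells were fixed with cold TCA (10% final), stained with 0.4% SRB in 1% acetic acid and read at 515 nm. Result is percent growth relative to no-drug control and time-zero cell count.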

SMILES	inhibition of growth at 10 µM
COc1cc2nc(-c3ccco3)cc(OCCCN3CCC(O)CC3)c2cc1OC	46%

system: Malme-3M; test: Growth inhibition of human Malme-3M cells at 10 uM incubated for 48 hrs by sulforhodamine B assay relative to control; assay type: functional; conditions: read-out: GI; in short: as §1

SMILES	inhibition of growth at 10 µM
COc1cc2nc(-c3ccco3)cc(OCCCN3CCC(O)CC3)c2cc1OC	46%

system: SNB-19; test: Growth inhibition of human SNB-19 cells at 10 uM incubated for 48 hrs by sulforhodamine B assay relative to control; assay type: functional; conditions: read-out: GI; in short: as §1

SMILES	inhibition of growth at 10 µM
COc1cc2nc(-c3ccco3)cc(OCCCN3CCC(O)CC3)c2cc1OC	46%

system: EKVX; test: Growth inhibition of human EKVX cells at 10 uM incubated for 48 hrs by sulforhodamine B assay relative to control; assay type: functional; conditions: read-out: GI
In short: (§3)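 NCI-60 single-dose screen. Cells were grown in RPMI 1640 with 5% FBS and 2 mM L-glutamine and plated 24 h before drug addition. Compound was added at one concentration in DMSO-derived medium and incubated for 48 h at 37 °C in 5% CO2. Read-out was SRB protein stain at 515 nm. Result is percent growth versus the no-drug control and the time-zero cell count; values below 0 indicate lethality.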

SMILES	inhibition of growth at 10 µM
COc1cc2nc(-c3ccco3)cc(OCCCN3CCC(O)CC3)c2cc1OC	46%

system: SR; test: Growth inhibition of human SR cells at 10 uM incubated for 48 hrs by sulforhodamine B assay relative to control; assay type: functional; conditions: read-out: GI; in short: as §1

SMILES	inhibition of growth at 10 µM
COc1cc2nc(-c3ccco3)cc(OCCCN3CCC(O)CC3)c2cc1OC	46%

system: SK-MEL-5; test: Growth inhibition of human SK-MEL-5 cells at 10 uM incubated for 48 hrs by sulforhodamine B assay relative to control; assay type: functional; conditions: read-out: GI; in short: as §1

SMILES	inhibition of growth at 10 µM
COc1cc2nc(-c3ccco3)cc(OCCCN3CCC(O)CC3)c2cc1OC	46%

system: MDA-MB-435; test: Growth inhibition of human MDA-MB-435 cells at 10 uM incubated for 48 hrs by sulforhodamine B assay relative to control; assay type: functional; conditions: read-out: GI; in short: as §3

SMILES	inhibition of growth at 10 µM
COc1cc2nc(-c3ccco3)cc(OCCCN3CCC(O)CC3)c2cc1OC	46%

system: HL-60(TB); test: Growth inhibition of human HL-60(TB) cells at 10 uM incubated for 48 hrs by sulforhodamine B assay relative to control; assay type: functional; conditions: read-out: GI
In short: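 NCI-60 one-dose screen: same culture, 48 h drug exposure and SRB read-out. Reported as percent growth relative to no-drug control and to time-zero cell number; 0–100 means growth inhibition, below 0 means lethality.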

SMILES	inhibition of growth at 10 µM
COc1cc2nc(-c3ccco3)cc(OCCCN3CCC(O)CC3)c2cc1OC	46%

system: OVCAR-5; test: Growth inhibition of human OVCAR-5 cells at 10 uM incubated for 48 hrs by sulforhodamine B assay relative to control; assay type: functional; conditions: read-out: GI; in short: as §1

SMILES	inhibition of growth at 10 µM
COc1cc2nc(-c3ccco3)cc(OCCCN3CCC(O)CC3)c2cc1OC	46%

system: SNB-75; test: Growth inhibition of human SNB-75 cells at 10 uM incubated for 48 hrs by sulforhodamine B assay relative to control; assay type: functional; conditions: read-out: GI; in short: as §1

SMILES	inhibition of growth at 10 µM
COc1cc2nc(-c3ccco3)cc(OCCCN3CCC(O)CC3)c2cc1OC	46%

system: HOP-62; test: Growth inhibition of human HOP-62 cells at 10 uM incubated for 48 hrs by sulforhodamine B assay relative to control; assay type: functional; conditions: read-out: GI; in short: as §3

SMILES	inhibition of growth at 10 µM
COc1cc2nc(-c3ccco3)cc(OCCCN3CCC(O)CC3)c2cc1OC	46%

system: SF-539; test: Growth inhibition of human SF-539 cells at 10 uM incubated for 48 hrs by sulforhodamine B assay relative to control; assay type: functional; conditions: read-out: GI; in short: as §1

SMILES	inhibition of growth at 10 µM
COc1cc2nc(-c3ccco3)cc(OCCCN3CCC(O)CC3)c2cc1OC	46%

system: NCI-H23; test: Growth inhibition of human NCI-H23 cells at 10 uM incubated for 48 hrs by sulforhodamine B assay relative to control; assay type: functional; conditions: read-out: GI; in short: as §1

SMILES	inhibition of growth at 10 µM
COc1cc2nc(-c3ccco3)cc(OCCCN3CCC(O)CC3)c2cc1OC	46%

system: SW-620; test: Growth inhibition of human SW-620 cells at 10 uM incubated for 48 hrs by sulforhodamine B assay relative to control; assay type: functional; conditions: read-out: GI; in short: as §2

SMILES	inhibition of growth at 10 µM
COc1cc2nc(-c3ccco3)cc(OCCCN3CCC(O)CC3)c2cc1OC	46%

system: BT-549; test: Growth inhibition of human BT-549 cells at 10 uM incubated for 48 hrs by sulforhodamine B assay relative to control; assay type: functional; conditions: read-out: GI; in short: as §3

SMILES	inhibition of growth at 10 µM
COc1cc2nc(-c3ccco3)cc(OCCCN3CCC(O)CC3)c2cc1OC	46%

system: SF-268; test: Growth inhibition of human SF-268 cells at 10 uM incubated for 48 hrs by sulforhodamine B assay relative to control; assay type: functional; conditions: read-out: GI; in short: as §1

SMILES	inhibition of growth at 10 µM
COc1cc2nc(-c3ccco3)cc(OCCCN3CCC(O)CC3)c2cc1OC	46%

system: HOP-92; test: Growth inhibition of human HOP-92 cells at 10 uM incubated for 48 hrs by sulforhodamine B assay relative to control; assay type: functional; conditions: read-out: GI; in short: as §3

SMILES	inhibition of growth at 10 µM
COc1cc2nc(-c3ccco3)cc(OCCCN3CCC(O)CC3)c2cc1OC	46%

system: UACC-257; test: Growth inhibition of human UACC-257 cells at 10 uM incubated for 48 hrs by sulforhodamine B assay relative to control; assay type: functional; conditions: read-out: GI; in short: as §2

SMILES	inhibition of growth at 10 µM
COc1cc2nc(-c3ccco3)cc(OCCCN3CCC(O)CC3)c2cc1OC	46%

system: SK-MEL-2; test: Growth inhibition of human SK-MEL-2 cells at 10 uM incubated for 48 hrs by sulforhodamine B assay relative to control; assay type: functional; conditions: read-out: GI; in short: as §1

SMILES	inhibition of growth at 10 µM
COc1cc2nc(-c3ccco3)cc(OCCCN3CCC(O)CC3)c2cc1OC	46%

system: LOX IMVI; test: Growth inhibition of human LOX IMVI cells at 10 uM incubated for 48 hrs by sulforhodamine B assay relative to control; assay type: functional; conditions: read-out: GI; in short: as §3

SMILES	inhibition of growth at 10 µM
COc1cc2nc(-c3ccco3)cc(OCCCN3CCC(O)CC3)c2cc1OC	46%

system: T47D; test: Growth inhibition of human T47D cells at 10 uM incubated for 48 hrs by sulforhodamine B assay relative to control; assay type: functional; conditions: read-out: GI; in short: as §2

SMILES	inhibition of growth at 10 µM
COc1cc2nc(-c3ccco3)cc(OCCCN3CCC(O)CC3)c2cc1OC	46%

system: NCI/ADR-RES; test: Growth inhibition of human NCI/ADR-RES cells at 10 uM incubated for 48 hrs by sulforhodamine B assay relative to control; assay type: functional; conditions: read-out: GI; in short: as §1

SMILES	inhibition of growth at 10 µM
COc1cc2nc(-c3ccco3)cc(OCCCN3CCC(O)CC3)c2cc1OC	46%

system: MDA-MB-468; test: Growth inhibition of human MDA-MB-468 cells at 10 uM incubated for 48 hrs by sulforhodamine B assay relative to control; assay type: functional; conditions: read-out: GI; in short: as §3

SMILES	inhibition of growth at 10 µM
COc1cc2nc(-c3ccco3)cc(OCCCN3CCC(O)CC3)c2cc1OC	46%

system: NCI-H460; test: Growth inhibition of human NCI-H460 cells at 10 uM incubated for 48 hrs by sulforhodamine B assay relative to control; assay type: functional; conditions: read-out: GI; in short: as §1

SMILES	inhibition of growth at 10 µM
COc1cc2nc(-c3ccco3)cc(OCCCN3CCC(O)CC3)c2cc1OC	46%

system: UACC-62; test: Growth inhibition of human UACC-62 cells at 10 uM incubated for 48 hrs by sulforhodamine B assay relative to control; assay type: functional; conditions: read-out: GI; in short: as §2

SMILES	inhibition of growth at 10 µM
COc1cc2nc(-c3ccco3)cc(OCCCN3CCC(O)CC3)c2cc1OC	46%

system: KM12; test: Growth inhibition of human KM12 cells at 10 uM incubated for 48 hrs by sulforhodamine B assay relative to control; assay type: functional; conditions: read-out: GI; in short: as §3

SMILES	inhibition of growth at 10 µM
COc1cc2nc(-c3ccco3)cc(OCCCN3CCC(O)CC3)c2cc1OC	46%

system: PC-3; test: Growth inhibition of human PC-3 cells at 10 uM incubated for 48 hrs by sulforhodamine B assay relative to control; assay type: functional; conditions: read-out: GI; in short: as §1

SMILES	inhibition of growth at 10 µM
COc1cc2nc(-c3ccco3)cc(OCCCN3CCC(O)CC3)c2cc1OC	46%

system: OVCAR-3; test: Growth inhibition of human OVCAR-3 cells at 10 uM incubated for 48 hrs by sulforhodamine B assay relative to control; assay type: functional; conditions: read-out: GI; in short: as §1

SMILES	inhibition of growth at 10 µM
COc1cc2nc(-c3ccco3)cc(OCCCN3CCC(O)CC3)c2cc1OC	46%

system: K562; test: Growth inhibition of human K562 cells at 10 uM incubated for 48 hrs by sulforhodamine B assay relative to control; assay type: functional; conditions: read-out: GI; in short: as §3

SMILES	inhibition of growth at 10 µM
COc1cc2nc(-c3ccco3)cc(OCCCN3CCC(O)CC3)c2cc1OC	46%

system: SN12C; test: Growth inhibition of human SN12C cells at 10 uM incubated for 48 hrs by sulforhodamine B assay relative to control; assay type: functional; conditions: read-out: GI; in short: as §1

SMILES	inhibition of growth at 10 µM
COc1cc2nc(-c3ccco3)cc(OCCCN3CCC(O)CC3)c2cc1OC	46%

system: Hs-578T; test: Growth inhibition of human HS-578T cells at 10 uM incubated for 48 hrs by sulforhodamine B assay relative to control; assay type: functional; conditions: read-out: GI; in short: as §3

SMILES	inhibition of growth at 10 µM
COc1cc2nc(-c3ccco3)cc(OCCCN3CCC(O)CC3)c2cc1OC	46%

system: OVCAR-8; test: Growth inhibition of human OVCAR-8 cells at 10 uM incubated for 48 hrs by sulforhodamine B assay relative to control; assay type: functional; conditions: read-out: GI; in short: as §1

SMILES	inhibition of growth at 10 µM
COc1cc2nc(-c3ccco3)cc(OCCCN3CCC(O)CC3)c2cc1OC	46%
